Measured values reported in ChEMBL document CHEMBL4689842, “EUbOPEN Chemogenomics Library wave 1” (2021).
Where “and” joins values, the source holds several entries; their conditions need not be identical. Identical values can stand only once.

Test system: HEK-293T
Test: Multiplex assay against HEK293T;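 on Population Tubulin-Different-Phenotype (%): share of the cells with healthy nuclei that show this phenotype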
Type: toxicity, cell-based
Details: human
Procedure, shortened: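 Live cells carried four stains from seeding: Hoechst33342, BioTracker Green Microtubule Cytoskeleton Dye, MitoTracker Red and Annexin V Alexa Fluor 680. They were imaged on a CQ1 microscope at 37°C and 5% CO2 after compound addition. Using CellPathfinder machine-learning gating, cells were split into Hoechst high-intensity objects or normal cells, normal cells into healthy, pyknosed or fragmented nuclei, and pyknosed cells into mitotic or apoptotic; tubulin, mitochondrial-mass and membrane-permeability phenotypes are per cents of healthy-nucleus cells.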

[1] = 12 h, 1 µM, compound concentration 1 uM, replicate 1
[2] = 12 h, 1 µM, compound concentration 1 uM, replicate 2
[3] = 12 h, 10 µM, compound concentration 10 uM, replicate 1
[4] = 12 h, 10 µM, compound concentration 10 uM, replicate 2
[5] = 24 h, 1 µM, compound concentration 1 uM, replicate 1
[6] = 24 h, 1 µM, compound concentration 1 uM, replicate 2
[7] = 24 h, 10 µM, compound concentration 10 uM, replicate 1
[8] = 24 h, 10 µM, compound concentration 10 uM, replicate 2
[9] = 48 h, 10 µM, compound concentration 10 uM, replicate 1
[10] = 48 h, 10 µM, compound concentration 10 uM, replicate 2

SMILES: COc1cc2nccc(Oc3ccc(NC(=O)Nc4cc(C)on4)c(Cl)c3)c2cc1OC.O
- Population Apoptotic (%) [1]: 28% and 23%
- Population Fragmented Nuclei (%) [1]: 14%
- Population Healthy Nuclei (%) [1]: 55% and 71%
- Population Hoechst High Intensity Objects (%) [1]: 12% and 10%
- Population Mitotic Cells (%) [1]: 72% and 76%
- Population Normal (%) [1]: 87% and 89%
- Population Pyknosed Nuclei (%) [1]: 30% and 14%
- Total Cell Count [1]: 660 and 667
- Population Apoptotic (%) [2]: 18% and 12%
- Population Fragmented Nuclei (%) [2]: 3% and 9%
- Population Healthy Nuclei (%) [2]: 86%
- Population Hoechst High Intensity Objects (%) [2]: 2%
- Population Mitotic Cells (%) [2]: 81% and 87%
- Population Normal (%) [2]: 97%
- Population Pyknosed Nuclei (%) [2]: 10% and 4%
- Total Cell Count [2]: 918 and 1845
- Population Apoptotic (%) [3]: 82%
- Population Fragmented Nuclei (%) [3]: 11%
- Population Healthy Nuclei (%) [3]: 21%
- Population Hoechst High Intensity Objects (%) [3]: 13%
- Population Membrane Permeable-Phenotype (%) [3]: 2%
- Population Mitochondria Different-Phenotype (%) [3]: 100%
- Population Mitotic Cells (%) [3]: 17%
- Population Normal (%) [3]: 86%
- Population Tubulin-Different-Phenotype (%) [3]: 97%
- Total Cell Count [3]: 260
- Population Apoptotic (%) [4]: 59%
- Population Fragmented Nuclei (%) [4]: 3%
- Population Healthy Nuclei (%) [4]: 30%
- Population Hoechst High Intensity Objects (%) [4]: 1%
- Population Membrane Permeable-Phenotype (%) [4]: 8%
- Population Mitochondria Different-Phenotype (%) [4]: 88%
- Population Mitotic Cells (%) [4]: 40%
- Population Normal (%) [4]: 98%
- Population Pyknosed Nuclei (%) [4]: 66%
- Population Tubulin-Different-Phenotype (%) [4]: 94%
- Total Cell Count [4]: 226
- Population Apoptotic (%) [5]: 39% and 22%
- Population Fragmented Nuclei (%) [5]: 14% and 17%
- Population Healthy Nuclei (%) [5]: 63% and 74%
- Population Hoechst High Intensity Objects (%) [5]: 11% and 8%
- Population Membrane Permeable-Phenotype (%) [5]: 10%
- Population Mitotic Cells (%) [5]: 60% and 77%
- Population Normal (%) [5]: 88% and 92%
- Population Pyknosed Nuclei (%) [5]: 22% and 8%
- Total Cell Count [5]: 680 and 875
- Population Healthy Nuclei (%) [6]: 89% and 68%
- Population Hoechst High Intensity Objects (%) [6]: 4% and 3%
- Population Membrane Permeable-Phenotype (%) [6]: 14% and 8%
- Population Mitotic Cells (%) [6]: 81% and 95%
- Population Normal (%) [6]: 95% and 96%
- Population Apoptotic (%) [7]: 89%
- Population Fragmented Nuclei (%) [7]: 12%
- Population Healthy Nuclei (%) [7]: 30%
- Population Hoechst High Intensity Objects (%) [7]: 14%
- Population Membrane Permeable-Phenotype (%) [7]: 3%
- Population Mitochondria Different-Phenotype (%) [7]: 100%
- Population Mitotic Cells (%) [7]: 10%
- Population Normal (%) [7]: 85%
- Population Pyknosed Nuclei (%) [7]: 56%
- Population Tubulin-Different-Phenotype (%) [7]: 100%
- Total Cell Count [7]: 253
- Population Apoptotic (%) [8]: 76%
- Population Fragmented Nuclei (%) [8]: 2%
- Population Healthy Nuclei (%) [8]: 50%
- Population Hoechst High Intensity Objects (%) [8]: 1%
- Population Membrane Permeable-Phenotype (%) [8]: 2%
- Population Mitochondria Different-Phenotype (%) [8]: 98%
- Population Mitotic Cells (%) [8]: 23%
- Population Normal (%) [8]: 98%
- Population Pyknosed Nuclei (%) [8]: 47%
- Population Tubulin-Different-Phenotype (%) [8]: 97%
- Total Cell Count [8]: 258
- Population Apoptotic (%) [9]: 73%
- Population Fragmented Nuclei (%) [9]: 14%
- Population Healthy Nuclei (%) [9]: 40%
- Population Hoechst High Intensity Objects (%) [9]: 11%
- Population Membrane Permeable-Phenotype (%) [9]: 2%
- Population Mitochondria Different-Phenotype (%) [9]: 96%
- Population Mitotic Cells (%) [9]: 26%
- Population Normal (%) [9]: 88%
- Population Pyknosed Nuclei (%) [9]: 45%
- Population Tubulin-Different-Phenotype (%) [9]: 98%
- Total Cell Count [9]: 272
- Population Apoptotic (%) [10]: 83%
- Population Fragmented Nuclei (%) [10]: 3%
- Population Healthy Nuclei (%) [10]: 72%
- Population Hoechst High Intensity Objects (%) [10]: 2%
- Population Membrane Permeable-Phenotype (%) [10]: 1%
- Population Mitochondria Different-Phenotype (%) [10]: 91%
- Population Mitotic Cells (%) [10]: 16%
- Population Normal (%) [10]: 97%
- Population Pyknosed Nuclei (%) [10]: 23%
- Total Cell Count [10]: 292
